Assay [1] deals with A549. The assay is described as follows: Cytotoxicity against human A549 cells after 48 hrs by sulforhodamine B assay. The assay is classed as functional. Conditions: A549, 48 h. A digest of the protocol:
(§1)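 Cells were grown in RPMI 1640 with 10% FBS and 2 mM L-glutamine, seeded at densities set by doubling time, and left 24 h before drug. Exposure was 48 h continuous at 0.1, 1, 10 and 100 µM, triplicate wells. Cells were fixed in cold 10% TCA for 60 min at 4 °C and stained with SRB. Bound dye was eluted with 10 mM Tris and read at 540 nm (690 nm reference). GI50 was the concentration halving net protein increase versus control.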

The subject of assay [2] is HOP-62. The assay is described as follows: Cytotoxicity against human HOP62 cells after 48 hrs by sulforhodamine B assay. The assay is classed as functional. Conditions: HOP-62, 48 h. Put shortly: as §1
Background: In SRB staining, fixed cells bind dye roughly in proportion to their protein.

Assay [3] relates to ZR-75-1. The assay is described as follows: Cytotoxicity against human Zr-75-1 cells after 48 hrs by sulforhodamine B assay. The following applies: ZR-75-1, 48 h. It is filed as functional. Put shortly: as §1
The test system of assay [4] is MCF7. The experiment in a line: Cytotoxicity against human MCF7 cells after 48 hrs by sulforhodamine B assay. The following applies: MCF7, 48 h. It is filed as functional. A digest of the protocol:
as §1

Assay [5] in a line: Cytotoxicity against human AW13516 cells after 48 hrs by sulforhodamine B assay. It is filed as functional. A digest of the protocol: as §1
Assay [6] in a line: Cytotoxicity against human AW8507 cells after 48 hrs by sulforhodamine B assay. It is filed as functional. The following applies: AW8507, 48 h. A digest of the protocol:
as §1

Assay [7] deals with KB. The experiment in a line: Cytotoxicity against human KB cells after 48 hrs by sulforhodamine B assay. It is filed as functional. A digest of the protocol:
as §1

The test system of assay [8] is COLO 205. The assay is described as follows: Cytotoxicity against human Colo205 cells after 48 hrs by sulforhodamine B assay. The assay is classed as functional. Conditions: COLO 205, 48 h. A digest of the protocol:
as §1

For assay [9], the system named is SiHa. The experiment in a line: Cytotoxicity against human SiHa cells after 48 hrs by sulforhodamine B assay. The assay is classed as functional. A digest of the protocol:
as §1

Assay [10] deals with PC-3. The experiment in a line: Cytotoxicity against human PC3 cells after 48 hrs by sulforhodamine B assay. It is filed as functional. The following applies: PC-3, 48 h. A digest of the protocol:
as §1

Assay [11] relates to A2780. The assay is described as follows: Cytotoxicity against human A2780 cells after 48 hrs by sulforhodamine B assay. The assay is classed as functional. Conditions: A2780, 48 h. A digest of the protocol: as §1
In assay [12] the test system is DNA. The experiment in a line: Binding affinity to calf thymus DNA at pH 7.0 at 20 uM after 18 hrs by thermal denaturation assay. It is filed as nucleic-acid assay. Conditions: Bos taurus.
For assay [13], the system named is DNA. The experiment in a line: Binding affinity to calf thymus DNA at pH 7.0 at 20 uM after 36 hrs by thermal denaturation assay. It is filed as nucleic-acid assay. The following applies: Bos taurus.

A word on the GI50: it is the concentration that inhibits growth by half. The term ΔTm denotes the shift of the melting midpoint relative to a reference. Take `COc1cc2c(cc1OCCCSc1nnc3n1S(=O)(=O)c1ccccc1N3C)N=C[C@@H]1CCCN1C2=O`: the GI50 in assay [1] was determined as 2290 nM; in assay [2] it was 2130 nM; in assay [3], 2190 nM; in assay [4], 2060 nM; in assay [5], 2240 nM; in assay [6], 2240 nM. Moreover, the GI50 was determined as 2380 nM in assay [7]; 1930 nM in assay [8]; 2120 nM in assay [9]; 2150 nM in [10]; 1830 nM in [11]. For the same molecule, the ΔTm stood at 1.5 °C in assay [12] and 1.7 °C in assay [13].
For `COc1cc2c(cc1OCCCCCSc1nnc3n1S(=O)(=O)c1ccccc1N3C)N=C[C@@H]1CCCN1C2=O`, the GI50 in [1] turned out to be 2450 nM; in [3], 28500 nM; in assay [5], 1950 nM; in assay [6] it was 220 nM; in [7] it was 25600 nM; in assay [8], 2190 nM. In addition, the results for the GI50 in assay [9], in assay [10] and in assay [11] were 27900 nM, 25500 nM and 1920 nM, respectively. Moreover, the figures for the ΔTm in assay [12] and in [13] were 2.4 °C and 2.6 °C, respectively.
As for `COc1cc2c(cc1OCCCCSc1nnc3n1S(=O)(=O)c1ccccc1N3c1ccccc1)N=C[C@@H]1CCCN1C2=O`, the 50% growth inhibitory concentration (GI50) in assay [1] worked out at 29700 nM; in [5], 1980 nM; in assay [6], 25800 nM; in assay [10] it was 28800 nM; in assay [11], 2270 nM. In addition, the ΔTm stood at 0.6 °C in assay [12] and 0.7 °C in assay [13].
Take `COc1cc2c(cc1O)N=C[C@@H]1CCCN1C2=O`: the ΔTm in assay [12] and in [13] was 0.7 °C in each case.
Turning to `COc1cc2c(cc1OCCCCSc1nnc3n1S(=O)(=O)c1ccccc1N3C)N=C[C@@H]1CCCN1C2=O`, the GI50 in assay [1] was found to be 2280 nM; in assay [3] it was 25900 nM; in [4], 2290 nM; in [5], 26600 nM; in assay [6], 2290 nM; in assay [7], 26400 nM. The GI50 in [8] was 2110 nM; in assay [9], 27000 nM; in assay [10] it was 25500 nM; in assay [11], 2170 nM. Moreover, the results for the thermal shift (ΔTm) in [12] and in assay [13] were 0.5 °C and 0.7 °C, respectively.
Take `COc1cccc2c1C(=O)c1c(O)c3c(c(O)c1C2=O)C[C@@](O)(C(=O)CO)C[C@@H]3O[C@H]1C[C@H](N)[C@H](O)[C@H](C)O1` [DOXORUBICIN]: the GI50 in assay [2] stood at 140 nM; in assay [4], 170 nM; in [5], 100 nM; in assay [6] it was 170 nM; in assay [7], 1720 nM; in [8] it was 140 nM. Besides, the results for the GI50 in [9] and in assay [11] were 180 nM and 160 nM, respectively.
As for `COc1cc2c(cc1OCCCSc1nnc3n1S(=O)(=O)c1ccccc1N3c1ccccc1)N=C[C@@H]1CCCN1C2=O`, the figures for the GI50 in [3] and in [11] were 26000 nM and 30000 nM, respectively. The shift in melting temperature (ΔTm) in assay [12] was 1.2 °C; in [13], 1.5 °C.
As for `COc1cc2c(cc1OCCCCCSc1nnc3n1S(=O)(=O)c1ccccc1N3c1ccccc1)N=C[C@@H]1CCCN1C2=O`, the GI50 in [1] amounted to 30300 nM; in assay [2] it was 2350 nM; in [3], 24000 nM; in assay [5], 1780 nM; in [6] it was 2480 nM; in assay [7], 2460 nM. Besides, the GI50 in [8] was determined as 25600 nM; in [9] it was 2300 nM; in assay [10], 2400 nM; in assay [11], 2010 nM. Also, the values for the ΔTm in [12] and in assay [13] were 1.3 °C and 1.5 °C, respectively.

The values are drawn from ChEMBL document CHEMBL1156549, “Synthesis, DNA-binding ability and evaluation of antitumour activity of triazolo[1,2,4]benzothiadiazine linked pyrrolo[2,1-c][1,4]benzodiazepine conjugates” (2008).
